{"source": "ChEMBL document CHEMBL3526142", "about": "“Biotransformation of a novel antimitotic agent, I-387, by mouse, rat, dog, monkey, and human liver microsomes and in vivo pharmacokinetics in mice” (Drug Metab Dispos, 2011)", "key": {"[1]": {"assay": "Mean residence time (infinity) in ICR mouse at 1 mg/kg, ip by LC-MS/MS analysis", "format": "ADME, organism-based", "set-up": "dose 1 mg/kg, route intraperitoneal", "details": "in vivo", "outline": "(§1)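 Male ICR mice (5–6 weeks, 20–25 g), single doses of 1, 5 or 15 mg/kg in 10% DMSO/PEG300, given iv by tail vein, ip, or orally by gavage. Three to four mice per time point, euthanized under isoflurane, blood drawn from posterior vena cava. Plasma protein precipitated with acetonitrile containing internal standard, then LC-MS/MS (MRM m/z 388.2→192). Noncompartmental analysis of mean concentration-time data, AUCinf by trapezoidal rule with extrapolation, CL = dose/AUCinf, Cmax read from the curve. F = (AUCnon-iv × dose iv)/(AUCiv × dose non-iv). n = 3 per dose group.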"}, "[2]": {"assay": "Metabolic stability in rat liver microsomes assessed as half life during phase 1 at 0.5 uM by LC-MS/MS analysis in presence of 3 mM NADPH and absence of UDPGA", "format": "ADME", "details": "read-out: alphat1/2", "outline": "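Pooled liver microsomes at 1 mg/ml protein with 3 mM NADPH, 0.5 μM substrate in 65 mM potassium phosphate pH 7.4, 1% methanol, 37°C. Incubations stopped at 10, 20, 30, 60 and 90 min with ice-cold acetonitrile plus internal standard, then LC-MS/MS of parent remaining relative to time 0. Half-life from a two-parameter single exponential decay fit; n = 2 to 3.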"}, "[3]": {"assay": "Mean residence time (infinity) in ICR mouse at 5 mg/kg, ip by LC-MS/MS analysis", "format": "ADME, organism-based", "set-up": "dose 5 mg/kg, route intraperitoneal", "details": "in vivo", "outline": "as §1"}, "[4]": {"assay": "Mean residence time (infinity) in ICR mouse at 15 mg/kg, po via gavage by LC-MS/MS analysis", "format": "ADME, organism-based", "set-up": "dose 15 mg/kg, route oral", "details": "in vivo", "outline": "as §1"}, "[5]": {"assay": "AUC (infinity) in ICR mouse at 5 mg/kg, po via gavage by LC-MS/MS analysis", "format": "ADME, organism-based", "set-up": "time infinity, dose 5 mg/kg, route oral", "details": "plasma", "outline": "as §1"}, "[6]": {"tested_on": "Liver", "assay": "Drug level in mouse liver microsomes assessed as compound retention time treated with 0.5 uM I-387 after 2 hrs by LC-MS/MS analysis", "format": "ADME", "outline": "(§2)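 Pooled liver microsomes (1 mg/ml protein) incubated with 0.5 µM substrate and 3 mM NADPH in 65 mM potassium phosphate, pH 7.4, 1% methanol, at 37°C for 2 h. Stopped with ice-cold acetonitrile containing internal standard, centrifuged. Supernatant analysed by LC-MS/MS on a C18 column, 15-min gradient, with product ion scans for metabolite identification.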"}, "[7]": {"tested_on": "Liver microsome", "assay": "Drug metabolism in dog liver microsomes assessed as (3-(1H-indol-2-yl)phenyl)(3,4,5-trimethoxyphenyl)methanol formation at 0.5 uM after 2 hrs by LC-MS/MS analysis in presence of 3 mM NADPH", "format": "ADME, Canis lupus familiaris", "outline": "as §2"}, "[8]": {"assay": "Tmax in ICR mouse at 15 mg/kg, ip by LC-MS/MS analysis", "format": "ADME, organism-based", "set-up": "dose 15 mg/kg, route intraperitoneal", "details": "in vivo", "outline": "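Male ICR mice (20–25 g) given the compound intraperitoneally or by gavage in 10% DMSO/PEG300. Three to four mice were sacrificed per time point and plasma collected from the vena cava. Plasma was precipitated with acetonitrile containing internal standard and analysed by LC-MS/MS. Noncompartmental analysis of mean concentration-time data: terminal t1/2 = ln2/λz; Tmax by inspection; n = 3/dose group.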"}, "[9]": {"assay": "Clearance in ICR mouse at 5 mg/kg, iv by LC-MS/MS analysis", "format": "ADME, organism-based", "set-up": "dose 5 mg/kg, route intravenous", "details": "in vivo", "outline": "as §1"}, "[10]": {"assay": "AUC (infinity) in ICR mouse at 1 mg/kg, ip by LC-MS/MS analysis", "format": "ADME, organism-based", "set-up": "time infinity, dose 1 mg/kg, route intraperitoneal", "details": "plasma", "outline": "as §1"}, "[11]": {"assay": "Bioavailability in ICR mouse at 15 mg/kg, ip by LC-MS/MS analysis", "format": "ADME, organism-based", "details": "in vivo", "outline": "as §1"}, "[12]": {"assay": "Retention time of the compound at 0.5 uM by LC-MS/MS analysis", "format": "physicochemical", "outline": "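After a 2 h incubation at 37°C with liver microsomes (1 mg/ml protein, 3 mM NADPH, 0.5 μM substrate, pH 7.4 phosphate buffer), samples were quenched with acetonitrile and centrifuged. Supernatant separated on a C18 column (15 min run, linear gradient 100% A to 100% B over 7 min) with LC-MS/MS ion trap detection.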"}, "[13]": {"assay": "Clearance in ICR mouse at 1 mg/kg, iv by LC-MS/MS analysis", "format": "ADME, organism-based", "set-up": "dose 1 mg/kg, route intravenous", "details": "in vivo", "outline": "as §1"}, "[14]": {"tested_on": "Liver microsome", "assay": "Drug metabolism in human liver microsomes assessed as (3-(1H-indol-2-yl)phenyl)(3,4,5-trimethoxyphenyl)methanol formation at 0.5 uM after 2 hrs by LC-MS/MS analysis in presence of 3 mM NADPH", "format": "ADME", "outline": "as §2"}, "[15]": {"assay": "Cmax in ICR mouse at 5 mg/kg, iv by LC-MS/MS analysis", "format": "ADME, organism-based", "set-up": "dose 5 mg/kg, route intravenous", "details": "in vivo", "outline": "as §1"}, "[16]": {"assay": "Volume of distribution at steady state in ICR mouse at 15 mg/kg, iv by LC-MS/MS analysis", "format": "ADME, organism-based", "set-up": "dose 15 mg/kg, route intravenous", "details": "in vivo, read-out: Vdss", "outline": "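Tail-vein injection in male ICR mice (5–6 weeks), vehicle 10% DMSO in PEG300. Serial terminal sampling of 3–4 mice per time point, with posterior vena cava blood. Plasma was acetonitrile-precipitated and measured by LC-MS/MS. Noncompartmental analysis of mean data: t1/2 = ln2/λz, CL = dose/AUC_inf, Vd_ss = CL × MRT_inf; n = 3/dose group.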"}, "[17]": {"assay": "Mean residence time (infinity) in ICR mouse at 1 mg/kg, po via gavage by LC-MS/MS analysis", "format": "ADME, organism-based", "set-up": "dose 1 mg/kg, route oral", "details": "in vivo", "outline": "as §1"}, "[18]": {"assay": "AUC (infinity) in ICR mouse at 1 mg/kg, iv by LC-MS/MS analysis", "format": "ADME, organism-based", "set-up": "time infinity, dose 1 mg/kg, route intravenous", "details": "plasma", "outline": "as §1"}, "[19]": {"tested_on": "Liver microsome", "assay": "Drug level in dog liver microsomes assessed as compound retention time treated with 0.5 uM I-387 after 2 hrs by LC-MS/MS analysis", "format": "ADME, Canis lupus familiaris", "outline": "as §2"}, "[20]": {"tested_on": "Liver microsome", "assay": "Drug level in rat liver microsomes assessed as compound retention time treated with 0.5 uM I-387 after 2 hrs by LC-MS/MS analysis", "format": "ADME", "outline": "as §2"}}}
{"smiles": "COc1cc(C(=O)c2cccc(-c3cc4ccccc4[nH]3)c2)cc(OC)c1OC", "values": [{"measurement": "MRT inf", "setting": "[1]", "result": 6.4, "unit": "h"}, {"measurement": "half-life at 0.5 µM", "setting": "[2]", "result": 0.7, "unit": "h"}, {"measurement": "MRT inf", "setting": "[3]", "result": 5.5, "unit": "h"}, {"measurement": "MRT inf", "setting": "[4]", "result": 8.9, "unit": "h"}, {"measurement": "AUC(0-inf)", "setting": "[5]", "result": 517, "unit": "ng·h/mL"}, {"measurement": "Retention_time", "setting": "[6]", "result": 11.3, "unit": "min"}, {"measurement": "Drug metabolism", "setting": "[7]", "result": "metabolite_detected"}, {"measurement": "Tmax", "setting": "[8]", "result": 0.167, "unit": "h"}, {"measurement": "clearance", "setting": "[9]", "result": 22, "unit": "mL/min/kg"}, {"measurement": "AUC(0-inf)", "setting": "[10]", "result": 400, "unit": "ng·h/mL"}, {"measurement": "bioavailability", "setting": "[11]", "result": 94, "unit": "%"}, {"measurement": "Retention_time", "setting": "[12]", "result": 11.3, "unit": "min"}, {"measurement": "clearance", "setting": "[13]", "result": 27, "unit": "mL/min/kg"}, {"measurement": "Drug metabolism", "setting": "[14]", "result": "metabolite_detected"}, {"measurement": "Cmax", "setting": "[15]", "result": 2860, "unit": "ng/mL"}, {"measurement": "Vd", "setting": "[16]", "result": 9.8, "unit": "L/kg"}, {"measurement": "MRT inf", "setting": "[17]", "result": 9, "unit": "h"}, {"measurement": "AUC(0-inf)", "setting": "[18]", "result": 617, "unit": "ng·h/mL"}, {"measurement": "Retention_time", "setting": "[19]", "result": 11.3, "unit": "min"}, {"measurement": "Retention_time", "setting": "[20]", "result": 11.3, "unit": "min"}]}
